Measured values: ChEMBL document CHEMBL1177774, “2-Aryl-4,5,6,7-tetrahydro-1,3-benzothiazol-7-ols as a class of antitumor agents selectively active in securin(-/-) cells” (Bioorg Med Chem Lett, 2010)

Tests used:
Type in all cases: functional, cell-based
HCT-116 [1] = assay: Cytotoxicity against human HCT116 cells after 2 days by sulforhodamine B assay; conditions: HCT-116, 48 h
How it was run: (§1)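 Cells kept in RPMI 1640 with 10% fetal bovine serum and 50 µg/ml gentamicin, 37 °C, humidified, 5% CO2. Plated in 96-well plates; compound dilutions added next day (final 2 nM to 200 µM), then 2 days culture before survival read-out. 10 concentrations, in triplicate (some in duplicate); repeat values agreed on average within 40%.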

HCT-116 [2] = assay: Cytotoxicity against human HCT116-D8 securin -/- cells after 2 days by sulforhodamine B assay; conditions: HCT-116, 48 h; how it was run: as §1
[3] = Cytotoxicity against human HCT116-F3 securin -/- cells after 2 days by sulforhodamine B assay; conditions: 48 h; how it was run: as §1
MCF-10A = assay: Cytotoxicity against human MCF10A cells after 2 days by sulforhodamine B assay; conditions: 48 h; how it was run: as §1
MCF7 = assay: Cytotoxicity against human MCF7 cells after 2 days by sulforhodamine B assay; conditions: MCF7, 48 h; how it was run: as §1
MDA-MB-361 = assay: Cytotoxicity against human MDA-MB-361 cells after 2 days by sulforhodamine B assay; conditions: MDA-MB-361, 48 h; how it was run: as §1

SMILES	IC50 (HCT-116 [1]) [nM]	IC50 (HCT-116 [2]) [nM]	IC50 [3] [nM]	IC50 (MCF-10A) [nM]	IC50 (MCF7) [nM]	IC50 (MDA-MB-361) [nM]
CN(C)c1ccc(-c2nc3c(s2)C(O)CCC3)c(CO)c1 (stereo unspecified)	78000	60	60	> 100000	360	420
OCc1cc(N2CCCC2)ccc1-c1nc2c(s1)C(O)CCC2 (stereo unspecified)	21000	42	44	17000	56	32
CN(C)c1ccc(-c2nc3c(s2)[C@@H](O)CCC3)cc1	> 100000	20000	46000	> 100000	3300	
CN(C)c1ccc(-c2nc3c(s2)C(O)CCC3)cc1 (stereo unspecified)	> 150000	1500	3000	> 150000	1170	830
Cc1cc(N(C)C)ccc1-c1nc2c(s1)[C@@H](O)CCC2	127000	560	1160	> 100000	2150	160
OC1CCCc2nc(-c3ccc(N4CCCC4)cc3)sc21 (stereo unspecified)	> 100000	1530	2800	> 100000	8700	200
CN(C)c1ccc(-c2nc3c(s2)[C@H](O)CCC3)cc1	114000	850	1430	> 100000	1450	200
OC1CNCc2nc(-c3ccc(N4CCCC4)cc3)sc21 (stereo unspecified)	25000	730	1070	27800	1530	140
OCc1cc(N2CCCC2)ccc1-c1nc2c(s1)C(O)CNC2 (stereo unspecified)	> 100000	70	60	> 100000	13	20
Cc1cc(N(C)C)ccc1-c1nc2c(s1)[C@H](O)CCC2	> 100000	270	230	> 100000	730	83
CN(C)c1ccc(-c2nc3c(s2)C(O)CNC3)c(CO)c1 (stereo unspecified)	> 100000	100	100	70000	31	22
CN(C)c1ccc(-c2nc3c(s2)C(O)CNC3)cc1 (stereo unspecified)	121000	1330	1630	70200	1600	170
